Calls of active or inactive are those of the source. No cut-off for these calls is given here.
Key:
[1] = Tmax in cynomolgus monkey at 1 mg/kg, po administered as single dose measured up to 24 hrs post dose by LC-MS/MS analysis; type: ADME, organism-based, Macaca fascicularis; settings: in vivo
[2] = Half life in Beagle dog at 0.5 mg/kg, iv administered as single dose measured up to 24 hrs post dose by LC-MS/MS analysis; type: ADME, organism-based, Canis lupus familiaris; settings: in vivo
[3] = target: Free fatty acid receptor 1 (Homo sapiens, UniProt O14842); test: Agonist activity at human GPR40 expressed in CHOA12 cells assessed as induction of Ca2+ mobilization by FLIPR assay; type: functional, cell-based
[4] = Cmax in Beagle dog at 1 mg/kg, po administered as single dose measured up to 24 hrs post dose by LC-MS/MS analysis; type: ADME, organism-based, Canis lupus familiaris; parameters: dose 1 mg/kg, route oral; settings: in vivo
[5] = Oral bioavailability in Beagle dog at 1 mg/kg administered via gavage as single dose measured up to 24 hrs post dose by LC-MS/MS analysis; type: ADME, organism-based, Canis lupus familiaris; settings: in vivo
[6] = Half life in Sprague-Dawley rat at 1 mg/kg, iv administered as single dose measured up to 24 hrs post dose by LC-MS/MS analysis; type: ADME, organism-based; settings: in vivo
Mus musculus [7] = test: Antidiabetic activity in C57BL/6J mouse assessed as reduction in plasma glucose excursion at 3 mg/kg, po administered 1 hr prior to glucose challenge measured after 120 mins in presence of DPP4 inhibitor BMS-538305 by OGTT assay; type: functional, organism-based
Mus musculus [8] = test: Antidiabetic activity in po dosed C57BL/6J mouse assessed as reduction of plasma glucose excursion administered 1 hr prior to glucose challenge measured after 120 mins by IPGTT; type: functional, organism-based
[9] = Clearance in Sprague-Dawley rat at 1 mg/kg, iv administered as single dose measured up to 24 hrs post dose by LC-MS/MS analysis; type: ADME, organism-based; settings: in vivo
[10] = Oral bioavailability in cynomolgus monkey at 1 mg/kg administered via gavage as single dose measured up to 24 hrs post dose by LC-MS/MS analysis; type: ADME, organism-based, Macaca fascicularis; settings: in vivo
[11] = target: Voltage-gated inwardly rectifying potassium channel KCNH2 (Homo sapiens, UniProt Q12809); test: Inhibition of human ERG (unknown origin) at <10 uM
[12] = Half life in cynomolgus monkey at 0.5 mg/kg, iv administered as single dose measured up to 24 hrs post dose by LC-MS/MS analysis; type: ADME, organism-based, Macaca fascicularis; settings: in vivo
[13] = Cmax in Sprague-Dawley rat at 3 mg/kg, po administered as single dose measured up to 24 hrs post dose by LC-MS/MS analysis; type: ADME, organism-based; parameters: dose 3 mg/kg, route oral; settings: in vivo
[14] = Half life in CD1 mouse at 1 mg/kg, iv administered as bolus dose or 1 mg/kg, po administered as single dose measured up to 24 hrs post dose by LC-MS/MS analysis; type: ADME, organism-based; settings: in vivo
[15] = Volume of distribution at steady state in Sprague-Dawley rat at 1 mg/kg, iv administered as single dose measured up to 24 hrs post dose by LC-MS/MS analysis; type: ADME, organism-based; settings: in vivo, read-out: Vdss
[16] = Half life in human liver microsomes at 1 to 3 uM incubated for 20 mins in presence NADPH measured up to 90 mins by LC/MS/MS analysis; type: ADME, microsome; settings: liver microsomes
Mus musculus [17] = test: Antidiabetic activity in C57BL/6J mouse assessed as increase in active GLP-1 levels at 3 mg/kg, po administered 1 hr prior to glucose challenge measured after 120 mins in presence of DPP4 inhibitor BMS-538305 during OGTT assay by ELISA; type: functional, organism-based
[18] = Oral bioavailability in Sprague-Dawley rat at 3 mg/kg administered via gavage as single dose measured up to 24 hrs post dose by LC-MS/MS analysis; type: ADME, organism-based; settings: in vivo
[19] = Half life in rat liver microsomes at 1 to 3 uM incubated for 20 mins in presence NADPH measured up to 90 mins by LC/MS/MS analysis; type: ADME, microsome; settings: liver microsomes
Mus musculus [20] = test: Antidiabetic activity in C57BL/6J mouse assessed as effect on active GLP-1 levels at 3 mg/kg, po administered 1 hr prior to glucose challenge measured after 120 mins during OGTT assay by ELISA; type: functional, organism-based
[21] = Clearance in Beagle dog at 0.5 mg/kg, iv administered as single dose measured up to 24 hrs post dose by LC-MS/MS analysis; type: ADME, organism-based, Canis lupus familiaris; settings: in vivo
[22] = Tmax in Sprague-Dawley rat at 3 mg/kg, po administered as single dose measured up to 24 hrs post dose by LC-MS/MS analysis; type: ADME, organism-based; settings: in vivo
[23] = Clearance in CD1 mouse at 1 mg/kg, iv administered as bolus dose or 1 mg/kg, po administered as single dose measured up to 24 hrs post dose by LC-MS/MS analysis; type: ADME, organism-based; settings: in vivo
[24] = Stability in rat liver microsomes assessed as parent compound remaining at 1 to 3 uM incubated for 20 mins in presence NADPH measured up to 90 mins by LC/MS/MS analysis; type: ADME, microsome; settings: liver microsomes, read-out: Stability
Method in brief: (§1)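 Human or rat liver microsomal incubations. The read-outs were % parent remaining, % D-ring dealkylation metabolites, % GSH adducts, and half-life (min). The metabolites followed were CYP450-mediated oxidative de-alkylation products (phenols) and GSH conjugates.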

[25] = Stability in human liver microsomes assessed as parent compound remaining at 1 to 3 uM incubated for 20 mins in presence NADPH measured up to 90 mins by LC/MS/MS analysis; type: ADME, microsome; settings: liver microsomes, read-out: Stability; method in brief: as §1
Mus musculus [26] = test: Antidiabetic activity in C57BL/6J mouse assessed as increase in plasma insulin levels at 3 mg/kg, po administered 1 hr prior to glucose challenge measured after 120 mins during OGTT by ELISA; type: functional, organism-based
[27] = Volume of distribution at steady state in Beagle dog at 0.5 mg/kg, iv administered as single dose measured up to 24 hrs post dose by LC-MS/MS analysis; type: ADME, organism-based, Canis lupus familiaris; settings: in vivo, read-out: Vdss
[28] = Volume of distribution at steady state in CD1 mouse at 1 mg/kg, iv via bolus dose or 1 mg/kg, po administered as single dose measured up to 24 hrs post dose by LC-MS/MS analysis; type: ADME, organism-based; settings: in vivo, read-out: Vdss
[29] = Tmax in C57BL6 mouse at 1 mg/kg, po administered as single dose measured up to 24 hrs post dose by LC-MS/MS analysis; type: ADME, organism-based; settings: in vivo
Mus musculus [30] = test: Antidiabetic activity in C57BL/6J mouse assessed as reduction in plasma glucose excursion at 3 mg/kg, po administered 1 hr prior to glucose challenge measured after 120 mins by OGTT assay; type: functional, organism-based

Free fatty acid receptor 1, sequence (O14842 whole entry): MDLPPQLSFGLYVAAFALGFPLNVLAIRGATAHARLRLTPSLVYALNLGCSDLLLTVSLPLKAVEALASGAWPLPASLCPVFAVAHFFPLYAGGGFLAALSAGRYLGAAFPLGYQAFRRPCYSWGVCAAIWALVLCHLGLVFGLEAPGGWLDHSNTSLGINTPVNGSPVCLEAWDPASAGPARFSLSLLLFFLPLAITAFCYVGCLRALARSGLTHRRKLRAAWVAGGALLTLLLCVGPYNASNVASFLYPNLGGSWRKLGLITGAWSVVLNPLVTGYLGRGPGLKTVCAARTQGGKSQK
Voltage-gated inwardly rectifying potassium channel KCNH2, sequence (Q12809 whole entry): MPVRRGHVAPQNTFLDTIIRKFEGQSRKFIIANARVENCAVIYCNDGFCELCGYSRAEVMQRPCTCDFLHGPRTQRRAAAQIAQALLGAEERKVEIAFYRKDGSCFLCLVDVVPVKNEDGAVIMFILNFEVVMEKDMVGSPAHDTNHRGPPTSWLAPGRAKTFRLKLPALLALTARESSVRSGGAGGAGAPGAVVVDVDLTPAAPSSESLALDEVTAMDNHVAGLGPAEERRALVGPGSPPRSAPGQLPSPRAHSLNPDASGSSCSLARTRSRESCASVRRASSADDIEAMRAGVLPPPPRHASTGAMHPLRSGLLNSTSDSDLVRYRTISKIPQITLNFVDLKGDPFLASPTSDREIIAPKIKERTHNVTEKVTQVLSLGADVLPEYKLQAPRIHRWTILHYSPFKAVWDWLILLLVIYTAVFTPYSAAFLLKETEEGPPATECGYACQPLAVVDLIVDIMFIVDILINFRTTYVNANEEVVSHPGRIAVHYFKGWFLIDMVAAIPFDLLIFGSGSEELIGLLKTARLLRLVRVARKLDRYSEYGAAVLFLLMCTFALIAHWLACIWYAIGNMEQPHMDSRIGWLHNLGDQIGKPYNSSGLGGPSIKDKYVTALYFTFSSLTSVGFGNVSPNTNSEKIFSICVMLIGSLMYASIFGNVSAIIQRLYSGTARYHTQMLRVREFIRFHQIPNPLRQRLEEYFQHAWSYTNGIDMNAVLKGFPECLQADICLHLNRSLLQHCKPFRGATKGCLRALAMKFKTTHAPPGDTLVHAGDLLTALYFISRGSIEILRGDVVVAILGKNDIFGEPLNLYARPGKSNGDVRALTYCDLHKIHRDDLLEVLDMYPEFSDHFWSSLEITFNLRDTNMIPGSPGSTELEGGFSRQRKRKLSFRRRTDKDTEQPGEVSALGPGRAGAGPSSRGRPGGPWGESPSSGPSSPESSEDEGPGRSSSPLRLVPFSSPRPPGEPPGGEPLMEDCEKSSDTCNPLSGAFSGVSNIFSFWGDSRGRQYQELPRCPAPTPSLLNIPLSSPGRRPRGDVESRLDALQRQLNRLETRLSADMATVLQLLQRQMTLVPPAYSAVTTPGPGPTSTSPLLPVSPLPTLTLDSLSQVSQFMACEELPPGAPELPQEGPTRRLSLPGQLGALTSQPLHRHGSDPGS

Tmax [1]: 5 h | half-life [2]: 5.2 h | EC50 [3]: 70 nM | Cmax [4]: 1200 nM | bioavailability [5]: 62% | half-life [6]: 4 h | clearance [9]: 3.4 mL/min/kg | bioavailability [10]: 61% | half-life [12]: 13 h | Cmax [13]: 3500 nM | half-life [14]: 3.1 h | Vd [15]: 0.3 L/kg | half-life [16]: 1.7 h | bioavailability [18]: 47% | half-life [19]: 1.35 h | clearance [21]: 2.2 mL/min/kg | Tmax [22]: 1.3 h | clearance [23]: 2 mL/min/kg | remaining at 20 min, up to 3 µM [24]: 75% | remaining at 20 min, up to 3 µM [25]: 89% | Vd [27]: 0.6 L/kg | Vd [28]: 0.4 L/kg | Tmax [29]: 1 h
Compound: COc1cc(N2CC[C@@H](Oc3ccc(N4N=C(C(F)(F)F)[C@@H](C)[C@@H]4CC(=O)O)cc3)[C@H](C)C2)c(Cl)cn1
Activity (Mus musculus [7]): Active | Activity (Mus musculus [8]): Dose-dependent effect | inhibition (INH) [11]: Not Active | Activity (Mus musculus [17]): Active | Activity (Mus musculus [20]): inactive | Activity (Mus musculus [26]): Active | Activity (Mus musculus [30]): Active
